Data reported in ChEMBL document CHEMBL1124869, “Synthesis and anti-HIV activity of several 2'-fluoro-containing pyrimidine nucleosides” (J Med Chem, 1990).
Converted amounts (≈) assume the structure as drawn. “And” between values parts separate entries of the source, which are not always exact repeats. Identical values can stand only once. Values belong to the compound of their own block, whether it stands above or below them.

Assays:
CCRF-CEM [1] = experiment: Cellular toxicity was measured in CEM cells after 8 days.50 tissue culture infectious doses were used.; format: functional, Homo sapiens
CCRF-CEM [2] = experiment: Antiviral test was performed against HIV (LAV strain) on CEM cells using 50 tissue culture infectious units.; format: functional; conditions: Homo sapiens, read-out: ID50 (the source's name)
In short: (§1)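 CEM-SS T cells infected with HIV-1 LAV strain. Inoculum was 50 or 30 tissue culture infectious units, depending on the assay. Viral replication was read as p24 core antigen in the culture supernatant by sandwich ELISA. Activity is expressed as 50% inhibitory dose (ID50) and 50% tissue culture inhibitory dose (TCID50).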

CCRF-CEM [3] = experiment: Antiviral test was performed against HIV (LAV strain) on CEM cells using 30 tissue culture infectious units; format: functional, Homo sapiens; in short: as §1
T-cell [4] = experiment: (§2) In vitro Antiviral activity against T-cell lines; format: functional; conditions: Homo sapiens, read-out: ID50 (the source's name)
In short: (§3)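 Freshly isolated T cells were stimulated with PHA mitogen and then infected with HIV HTLV-IIIB. Antiviral endpoint was p24 antigen at 10 days postinfection. Cell viability served as the toxicity endpoint.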

U-937 [5] = experiment: (§4) In vitro Antiviral activity against U937 cell lines; format: functional, Homo sapiens
T-cell [6] = experiment: as §2; format: functional, Homo sapiens; in short: as §3
U-937 [7] = experiment: as §4; format: functional; conditions: Homo sapiens, read-out: ID50 (the source's name)
PBL [8] = experiment: (§5) In vitro Antiviral activity against PBL cell lines; format: functional, Homo sapiens
PBL [9] = experiment: as §5; format: functional; conditions: Homo sapiens, read-out: ID50
Homo sapiens [10] = species: Homo sapiens; experiment: Bone marrow toxicity was measured against human colony forming units-granulocyte monocyte (CFU-GM), concentration is 1.0 uM
In short: (§6)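 Colony formation by normal human granulocyte-monocyte progenitors (CFU-GM) was scored in the presence of 0.1, 1.0 or 10.0 μM drug. Results are given as percent colony survival relative to control, mean ± deviation.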

Homo sapiens [11] = species: Homo sapiens; experiment: Bone marrow toxicity was measured against human colony forming units-granulocyte monocyte (CFU-GM), concentration is 10.0 uM; in short: as §6
Mo [12] = experiment: (§7) In vitro Antiviral activity against MO cell lines; format: functional, Homo sapiens
In short: (§8)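 Freshly isolated monocyte/macrophage cells were infected with the monocytotropic HIV Pan Data Strain (PDS). Antiviral endpoint was p24 viral antigen.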

CCRF-CEM [13] = experiment: (§9) Antiviral test was performed against HIV (LAV strain) on CEM cells using 30 tissue culture infectious units. T; format: functional, Homo sapiens; in short: as §1
Mo [14] = experiment: as §7; format: functional; conditions: Homo sapiens, read-out: ID50 (the source's name); in short: as §8
CCRF-CEM [15] = experiment: Cellular toxicity was measured in CEM cells after 8 days; format: functional, Homo sapiens
U-937 [16] = experiment: (§10) In vitro antiviral activity against U937 cell lines; format: functional; conditions: Homo sapiens, read-out: ID50 (the source's name)
T-cell [17] = experiment: (§11) In vitro antiviral activity against T-cells; format: functional; conditions: Homo sapiens, read-out: ID50 (the source's name); in short: as §3
T-cell [18] = experiment: as §11; format: functional, Homo sapiens; in short: as §3
[19] = (§12) In vitro antiviral activity against (monocyte macrophages) cell lines; format: functional; conditions: Homo sapiens; read-out: ID50 (the source's name); in short: as §8
PBL [20] = experiment: (§13) In vitro antiviral activity against PBL cell lines; format: functional, Homo sapiens
PBL [21] = experiment: as §13; format: functional; conditions: Homo sapiens, read-out: ID50 (the source's name)
[22] = as §12; format: functional, Homo sapiens; in short: as §8
CCRF-CEM [23] = experiment: as §9; format: functional; conditions: Homo sapiens, read-out: ID50 (the source's name); in short: as §1
CCRF-CEM [24] = experiment: (§14) In vitro antiviral activity against CEM cell lines; format: functional, Homo sapiens; in short: as §1
U-937 [25] = experiment: as §10; format: functional, Homo sapiens
CCRF-CEM [26] = experiment: as §14; format: functional; conditions: Homo sapiens, read-out: ID50 (the source's name); in short: as §1

SMILES: Cc1cn([C@@H]2O[C@H](CO)C=C2F)c(=O)[nH]c1=O
- cytotoxic concentration in CEM cells (CCRF-CEM [1]): 9.7 µg/mL
- IC50 (CCRF-CEM [2]): > 25 µg/mL

SMILES: Cc1cn([C@@H]2O[C@H](CO)[C@@H](N=[N+]=[N-])[C@H]2F)c(=O)[nH]c1=O
- cytotoxic concentration in CEM cells (CCRF-CEM [1]): 2.6 µg/mL
- IC50 (CCRF-CEM [2]): > 28.5 µg/mL

SMILES: Cc1cn([C@@H]2O[C@H](CO)C[C@H]2F)c(=O)[nH]c1=O
- TCID50 (CCRF-CEM [3]): >25 µg/mL
- IC50 (CCRF-CEM [2]): > 25 µg/mL

SMILES: O=c1ccn(C2OC(CO)CC2F)c(=O)[nH]1 (stereo not drawn)
- cytotoxic concentration in CEM cells (CCRF-CEM [1]): 57 µg/mL
- IC50 (CCRF-CEM [2]): > 10 µg/mL

SMILES: Cc1cn([C@H]2C[C@H](N=[N+]=[N-])[C@@H](CO)O2)c(=O)[nH]c1=O [ZIDOVUDINE]
- IC50 (U-937 [16]): 0.03 µg/mL (≈ 0.112 µM)
- IC50 (T-cell [17]): 0.033 µg/mL (≈ 0.123 µM)
- TCID50 (T-cell [18]): 100 µg/mL
- IC50 [19]: 0.1 µg/mL (≈ 0.374 µM)
- TCID50 (PBL [20]): 3 µg/mL
- Toxicity (Homo sapiens [11]): 23.6
- IC50 (PBL [21]): 0.0003 µg/mL (≈ 0.00112 µM)
- TCID50 [22]: 10 µg/mL
- IC50 (CCRF-CEM [2]): 0.08 µg/mL (≈ 0.299 µM)
- IC50 (CCRF-CEM [23]): 0.53 µg/mL (≈ 1.98 µM)
- TCID50 (CCRF-CEM [24]): >3 µg/mL
- TCID50 (U-937 [25]): 7.5 µg/mL
- IC50 (CCRF-CEM [26]): 0.03 µg/mL (≈ 0.112 µM)

Second part, led by results:

- IC50 (T-cell [4]): 0.33 µg/mL (≈ 1.44 µM)
- IC50 (U-937 [7]): 0.14 µg/mL (≈ 0.611 µM)
- IC50 (PBL [9]): < 2 µg/mL
- IC50 (CCRF-CEM [2]): 2.3 µg/mL (≈ 10 µM)
- IC50 (Mo [14]): 1 µg/mL (≈ 4.36 µM)
SMILES: Nc1ccn([C@@H]2O[C@H](CO)C[C@@H]2F)c(=O)n1
- TCID50 (U-937 [5]): 7.7 µg/mL
- TCID50 (T-cell [6]): 10 µg/mL
- TCID50 (PBL [8]): 11 µg/mL
- Toxicity (Homo sapiens [10]): 37.6
- cytotoxic concentration in CEM cells (CCRF-CEM [1]): >23 µg/mL and 61.9 µg/mL
- Toxicity (Homo sapiens [11]): 0
- TCID50 (Mo [12]): 3.3 µg/mL
- ID50 (CCRF-CEM [13]): 0.9 µg/mL (≈ 3.93 µM)

- IC50 (CCRF-CEM [2]): 1.3 µg/mL (≈ 5.72 µM)
SMILES: Nc1ccn([C@@H]2O[C@H](CO)C=C2F)c(=O)n1
- ID50 (CCRF-CEM [13]): 10.9 µg/mL (≈ 48 µM)

- IC50 (CCRF-CEM [2]): 0.007 µg/mL (≈ 0.0331 µM)
SMILES: Nc1ccn([C@H]2CC[C@@H](CO)O2)c(=O)n1 [ZALCITABINE]
- TCID50 (CCRF-CEM [15]): 1.3 µg/mL
